Compound activity deposited in PubChem by several laboratories.
EphB4 ephrin blk: blocks human EphB4 binding to ephrin-B2. P54760. EphB4 LBD / TNYL-RAW-Alexa532 peptide, fluorescence polarization. inhibition, % at 7 µM. actives 0.15% (n = 97,000). AID 720;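 active = inhibition above the screen-wide mean inhibition plus 3 SD, cut at about 15% in these data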;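 also: 0% = DMSO wells and 100% = excess unlabeled TNYL-RAW peptide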
PTPN22 inh 2: LYP (human) phosphatase inhibition; recombinant LYP catalytic domain, DiFMUP fluorescence; inhibition, % at 2 µM; actives 0.21% (n = 96,000); AID 640;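 active = inhibition at 2 µM at or above a set limit, the screen mean plus 3 SD, cut at about 24% in these data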;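 also: 0% = DMSO with enzyme and 100% = enzyme fully blocked by orthovanadate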
Plk1 PBD FP: inhibitors of human Plk1 polo box domain binding; actives 0.13% (n = 97,000); inhibition, %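 (tested at about 20 µM)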; Plk1 PBD phosphopeptide binding, fluorescence polarization; P53350; in the data active = inhibition above about 34%, passing the limit was not always enough
Target sequence (P53350 whole entry, looked up, the tested form may be a part): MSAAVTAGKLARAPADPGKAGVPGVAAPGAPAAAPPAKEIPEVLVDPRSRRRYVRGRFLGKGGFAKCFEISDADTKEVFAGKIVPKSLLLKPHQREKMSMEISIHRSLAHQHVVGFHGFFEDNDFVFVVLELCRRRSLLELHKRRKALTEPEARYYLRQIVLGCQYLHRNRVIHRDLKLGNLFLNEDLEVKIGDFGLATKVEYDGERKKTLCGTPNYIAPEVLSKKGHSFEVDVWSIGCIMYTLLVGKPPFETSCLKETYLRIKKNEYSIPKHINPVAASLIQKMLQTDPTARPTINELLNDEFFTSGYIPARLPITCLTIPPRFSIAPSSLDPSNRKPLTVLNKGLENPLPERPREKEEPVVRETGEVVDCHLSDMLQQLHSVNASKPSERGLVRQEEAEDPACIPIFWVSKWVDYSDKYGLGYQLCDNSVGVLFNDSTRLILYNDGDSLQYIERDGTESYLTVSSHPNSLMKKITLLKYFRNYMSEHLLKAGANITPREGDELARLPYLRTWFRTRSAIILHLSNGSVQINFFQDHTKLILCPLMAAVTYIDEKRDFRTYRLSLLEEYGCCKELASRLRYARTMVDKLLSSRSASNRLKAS
PLK1 kinase inh: blocks human PLK1 kinase activity. recombinant PLK1 kinase, TR-FRET peptide phosphorylation. inhibition, % at 10 µM. actives 0.53% (n = 97,000);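 active = inhibition of 50% or more in the single-concentration screen; inactive = inhibition below 50%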;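 also: 0% = DMSO max control and 100% = H-89 dihydrochloride min control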
HIV Rev-RRE inh: HIV Rev-RRE protein-RNA interaction inhibition. P05866. Rev peptide-RRE RNA binding, FRET. inhibition, % at 8 µM. actives 0.79% (n = 97,000);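 active = inhibition above the screen-wide mean plus 3 SD, cut at about 35% in these data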;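 also: 0% = median DMSO wells and 100% = median Neomycin B control wells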
Target sequence (P05866 whole entry, looked up): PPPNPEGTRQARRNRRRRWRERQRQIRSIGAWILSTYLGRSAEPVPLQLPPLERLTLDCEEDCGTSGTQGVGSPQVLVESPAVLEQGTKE
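Test system – labelled RRE RNA duplex and labelled Rev peptide · Signal – fluorescein-to-Cy5 FRET, 480 nm excitation · Evaluation – % inhibition of FRET ratio versus controls · Benchmarks – DMSO low control, neomycin B high control · Incubation – 5 min RNA-compound premix plus 15 min binding step, 25 °C · Medium – HEPES pH 7.5 salt buffer with EDTA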
PTPN22 act: activators of human LYP (PTPN22) phosphatase; recombinant LYP, DiFMUP fluorescence; 0 = plate median, 100 = signal doubled; activation, % at 2 µM; actives 0.11% (n = 96,000); AID 697;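 active = activation at 2 µM above a set limit, the mean plus 5 SD, cut at about 37% in these data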
PLK1 inh conf: PLK1 (human) kinase inhibition, confirmed | AID 744 | recombinant PLK1 kinase, TR-FRET peptide phosphorylation | shares compounds with PLK1 kinase inh | actives 20% (n = 210) | inhibition, % at 10 µM;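 active = inhibition at or above 50% in each of two repeat confirmation tests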;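 also: 0% = DMSO max control and 100% = H-89 kinase-blocked min control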
TR-FRET interf: interferes with the Plk1 assay readout, not true inhibition; 210 tested, under 10 active; Plk1 TR-FRET assay interference, compound added post-reaction; inhibition (interference), % at 10 µM; shares compounds with PLK1 kinase inh;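 active = both duplicate runs show 50% or greater inhibition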;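 also: 0% = DMSO max control and 100% = H-89 min control inhibited reaction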
Active calls of the source: *; / = not tested or not shown. Compounds with a hit are over-represented: about 2% of the library has one in this group of screens.

SMILES	EphB4 ephrin blk	PTPN22 inh 2	Plk1 PBD FP	PLK1 kinase inh	HIV Rev-RRE inh	PTPN22 act	PLK1 inh conf	TR-FRET interf
Cc1cc(C)c2c(=O)[nH]c(SCC(=O)Nc3ccc(N(C)C)cc3)nc2n1	4.5	-9.5	24.4	40.4	-0.9	6.5	/	/
CCOC(=O)c1nn(-c2ccc(F)cc2)c2nc(CC(C)C)c(C#N)c(=O)n12	-6.9	-2.0	4.5	-4.7	14.2	1.6	/	/
CN1C(=O)CCC1(O)c1ccccc1 (stereo not given)	-3.9	7.7	-6.6	-6.4	5.9	-1.8	/	/
O=C(NC(=S)Nc1ccc2[nH]ncc2c1)c1ccccc1	1.7	-2.4	-17.6	24.0	6.0	-0.6	/	/
Cn1c(NC(=O)c2ccccc2C(F)(F)F)cc(=O)n(C)c1=O	-4.0	/	-0.4	76.3*	4.4	/	4.1	-59.5
CCOC(=O)c1[nH]c2ccc(F)cc2c1N=C(C)N(CC)CC	-6.4	-13.9	3.1	8.3	14.2	10.1	/	/
COc1ccccc1OCCCn1cc(C#N)c2ccccc21	-6.9	-0.2	-1.9	-9.9	16.6	0.3	/	/
COc1ccc(C2OC(=O)CC2C(=O)N2CCN(c3cc(Cl)ccc3C)CC2)cc1OC (stereo not given)	-3.6	/	-18.9	75.8*	-0.9	/	-4.9	-52.4
Cc1cc(C(C#N)c2cccc(Cl)c2)n2ncnc2n1 (stereo not given)	1.5	4.4	25.6	71.0*	0.0	-2.7	62.9*	-55.3
Cc1ccc(S(=O)(=O)NC2=NCN(C3CCN(Cc4ccccc4)CC3)CN2)cc1	4.3	-0.3	3.5	-7.0	3.5	-1.6	/	/
Cc1ccc(C(=O)O)cc1S(=O)(=O)N1CCSCC1	4.0	5.9	-1.1	82.1*	8.9	-6.8	-6.9	-57.2
COc1ccccc1Nc1ncnc2nc[nH]c12	-7.8	-2.5	-2.3	83.8*	4.4	0.0	79.2*	-49.9
CCOC(=O)c1ccc(N=C2S/C(=C\c3cc(C)n(-c4cccnc4)c3C)C(=O)N2C)cc1	2.6	4.2	-7.5	-12.3	-9.7	-1.3	/	/
CC1=C(C(=O)OC(C)C)C(c2cccnc2)n2ncnc2N1 (stereo not given)	-9.8	/	6.8	83.5*	3.0	/	4.8	-44.1
COCCn1c(SCC(N)=O)nnc1-c1c[nH]c2ccccc12	2.1	/	-30.8	71.1*	6.7	/	6.1	-46.1
O=[N+]([O-])c1ccc(/C=N/Nc2nc(-c3ccccc3)c3cc(Br)ccc3n2)o1	8.4	-6.0	-4.5	-12.6	21.7	5.6	/	/
CCSc1nnc(NC(=O)CSc2nnc(-c3c[nH]c4ccccc34)n2C)s1	2.6	/	23.7	76.5*	5.0	/	-3.4	-46.4
CCn1c(SCC(=O)O)nc2sc3c(c2c1=O)CCC3	0.5	5.7	11.3	-0.8	-1.4	-5.1	/	/
COc1cccc(C2CC(c3ccc(Cl)cc3Cl)n3nc(N)nc3N2)c1 (stereo not given)	-0.3	/	-28.2	75.5*	9.3	/	-5.6	-51.5
N#CC(c1cccc(Cl)c1)c1ccc2c(C(F)(F)F)cc(C(F)(F)F)nc2n1 (stereo not given)	-3.7	9.4	-1.7	-2.0	-2.1	-6.1	/	/
Cc1csc(NC(=O)CSc2nnc(-c3ccncc3)o2)n1	2.7	-1.6	-1.4	15.5	0.1	-2.6	/	/
CC(=O)Nc1ccccc1-c1nc2ccc(C(=O)N3CCN(c4cc(C)ccc4C)CC3)cc2[nH]c1=O	-7.5	-1.5	-7.6	-7.4	-0.7	0.8	/	/
CCOc1c(Br)ccc2c1sc1nc[nH]c(=O)c12	3.1	8.4	-6.0	76.1*	7.1	-4.5	68.3*	-55.5
COC(=O)c1ccc(CSc2nnc(-c3c[nH]c4ccccc34)n2C)o1	-4.8	/	4.5	71.1*	3.5	/	-12.7	-55.4
C=CCc1cc(C)ccc1OCCn1ccnc1	-4.6	0.2	9.0	85.7*	0.6	2.0	-6.6	-61.1
SMILES	EphB4 ephrin blk	PTPN22 inh 2	Plk1 PBD FP	PLK1 kinase inh	HIV Rev-RRE inh	PTPN22 act	PLK1 inh conf	TR-FRET interf
COc1ccccc1-c1nc(SCC(=O)O)n[nH]1	-1.3	2.6	-8.0	-1.5	9.8	-2.7	/	/
Cc1cc(C(=O)Nc2nc3c(s2)CCCC3)no1	-2.1	-8.3	-25.9	-8.1	-0.4	4.9	/	/
Cc1ccc(C(=O)O)cc1S(=O)(=O)N1CCOCC1	-1.2	-5.8	2.6	0.3	4.2	1.4	/	/
CCN1C(=O)C(O)(CC(=O)c2ccc3c(c2)OCCO3)c2ccccc21 (stereo not given)	2.8	/	16.6	71.7*	5.3	/	-10.7	-55.2
CCn1c(SCC(=O)Nc2nccs2)nnc1-c1ccc(C)cc1	-9.6	3.5	-9.9	15.9	2.8	-6.5	/	/
COc1ccc(COC(=O)N/N=C(\C)CC(=O)Nc2c(C)cc(C)cc2C)cc1	-0.5	6.7	8.3	-14.8	7.5	-3.6	/	/
CCC(C)(C)NC(=O)C(c1ccccc1)N(Cc1cccnc1)C(=O)c1csnn1 (stereo not given)	2.0	-1.4	-1.0	0.3	-4.8	2.4	/	/
COc1ccc(C(=O)N2CCOCC2)cc1Br	-1.9	-1.2	-27.8	129.5*	7.0	-3.1	-12.0	-49.2
Cc1ccc(S(=O)(=O)CNC(=S)c2cccc(C)c2)cc1	-0.4	-0.3	-28.6	-10.8	1.4	0.9	/	/
CC1CCCN(C(=O)Cn2c(-c3nonc3N)nc3ccccc32)C1 (stereo not given)	0.3	3.1	-15.0	-5.2	0.8	-4.1	/	/
CC(C)C1Oc2ccccc2N(CC(=O)N(Cc2ccccn2)C2CC2)C1=O (stereo not given)	4.7	-22.1	-22.8	-11.1	2.4	21.6	/	/
CC1Cc2nc(SCC(=O)Nc3nccs3)n(C)c(=O)c2S1 (stereo not given)	-9.0	0.2	6.8	73.0*	1.4	-1.3	63.9*	-49.7
CC1(C)CC(=O)c2sc(NC(=O)C3CC3)nc2C1	0.5	/	5.8	75.0*	7.8	/	-2.7	-52.4
CCOC(=O)CC1=C(C(=O)OCC)C(c2ccc(C)o2)C(C#N)=C(N)O1 (stereo not given)	8.8	4.1	-8.3	2.6	16.5	-0.4	/	/
COc1ccc(C(=O)n2nc(-c3ccco3)nc2N)cc1	6.5	8.9	-23.6	-9.0	3.7	-9.9	/	/
CNc1nc(CCN2C(=O)c3ccccc3C2=O)cs1	-7.2	10.8	3.1	2.0	-1.5	-7.8	/	/
COc1ccc(N2CC(C(=O)NC3CC(C)(C)NC(C)(C)C3)CC2=O)cc1 (stereo not given)	-2.4	/	10.5	70.1*	5.7	/	-8.1	-50.3
CCC(C)(C)NC(=O)C(c1ccco1)N(C(=O)CNC(=O)c1cccs1)c1cccnc1 (stereo not given)	-6.9	-2.0	-20.8	109.0*	-1.7	1.3	-14.1	-61.9
